# Measurements taken from ChEMBL document CHEMBL1148454, “[1-(3,5-difluoro-4-hydroxyphenyl)-1H-pyrrol-3-yl]phenylmethanone as a bioisostere of a carboxylic acid aldose reductase inhibitor” (J Med Chem, 2004).
# pIC50: −log10 of the molar value.
# How the values were obtained:
# [1] = target: Aldo-keto reductase family 1 member B1 (Rattus norvegicus) (UniProt P07943); assay: In vitro percentage inhibition of rat lens aldose reductase at 10E-6 M concentration
# Summary of the method: (§1)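 Rat lens (Fischer-344, both sexes) aldose reductase, assayed by spectrophotometric monitoring of NADPH oxidation. Compounds dissolved in 0.2 M NaHCO3. Inhibition at a single concentration, triplicate determinations.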
# [2] = In vitro percentage inhibition of glycation-induced fluorescence changes of BSA at […] concentration; type: functional
# [3] = target: Aldo-keto reductase family 1 member B1 (Rattus norvegicus) (UniProt P07943); assay: In vitro percentage inhibition of rat lens aldose reductase at 10E-7 M concentration; summary of the method: as §1
# [4] = In vitro percentage inhibition of formation of DNPH-reactive carbonyl groups in BSA exposed to fructose at […] concentration; type: functional
# [5] = In vitro percentage inhibition of glycation-induced fluorescence changes of BSA at 5 mM concentration; type: functional
# Summary of the method: (§2)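 Bovine serum albumin (fraction V, essentially fatty acid free) incubated with fructose for 28 days. Compounds given as potassium salts in water; trolox as reference.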
# [6] = target: Aldo-keto reductase family 1 member B1 (Rattus norvegicus) (UniProt P07943); assay: In vitro percentage inhibition of rat lens aldose reductase at 10E-5 M concentration; summary of the method: as §1
# [7] = In vitro percentage inhibition of formation of DNPH-reactive carbonyl groups in BSA exposed to fructose at 5 mM concentration; type: functional; summary of the method: as §2
# [8] = target: Aldo-keto reductase family 1 member B1 (Rattus norvegicus, UniProt P07943); assay: In vitro inhibitory activity of compound against rat lens aldose reductase
# [9] = In vitro percentage inhibition of formation of DNPH-reactive carbonyl groups in BSA exposed to fructose at 1 mM concentration; type: functional; summary of the method: as §2
# [10] = In vitro percentage inhibition of glycation-induced fluorescence changes of BSA at 1 mM concentration; type: functional; summary of the method: as §2
inhibition [1] [%],inhibition [3] [%],inhibition [6] [%],pIC50 [8],SMILES,inhibition [2] [%],inhibition [4] [%],inhibition [5] [%],inhibition [7] [%],inhibition [9] [%],inhibition [10] [%]
68,29,88,6.40,O=C(c1ccccc1)c1ccn(-c2cc(F)c(O)c(F)c2)c1,68,55,74,61,48,64
37,,78,5.71,O=C(O)Cn1ccc(C(=O)c2ccccc2)c1,67,51,81,67,28,48
,,,,Cc1c(C)c2c(c(C)c1O)CCC(C)(C(=O)O)O2 (centres undefined),,,,,36,59
13,,24,4.63,Oc1c(F)cc(-n2cccc2)cc1F,,,,,,
